One test has as its system HeLa. In words: Cytotoxicity against human HeLa cells after 48 hrs by MTT assay. Format: functional, cell-based. In short, it runs like this: (§1)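 Run in triplicate; 10^4 cells per well, attached overnight. Cells exposed 4 h at 37 °C, 5% CO2, to compounds serially diluted from 10 mg/mL DMSO stocks (vehicle wells 0.2% DMSO in medium), then medium changed to fresh DMEM and grown a further 48 h. MTT at 0.5 mg/mL added for 3 h at 37 °C in the dark; formazan dissolved in DMSO, absorbance read at 540 nm.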
In general terms: Formazan colour is commonly taken as a measure of viable cells.

A further test concerns MCF7. In words: Cytotoxicity against human MCF7 cells after 48 hrs by MTT assay. Format: functional, cell-based. Conditions: MCF7, 48 h. In short, it runs like this:
as §1

The structures appear in SMILES notation. A value given as a limit tells only on which side of the number the result lay.

One may read the IC50 as the concentration needed to halve the response being measured.

Regarding `C=C=CCOc1ccc(CO[C@@H]2O[C@H](CO)[C@@H](O)[C@H](O)[C@@H]2O)cc1` [TERRICOLLENE B], the IC50 in the test on HeLa and in the test with MCF7 was > 118 µM throughout. Turning to `C#C[C@H](O)COc1ccc(CO)cc1` [TERRICOLYNE], the half-inhibitory concentration (IC50) with HeLa and in the test on MCF7 was > 200 µM each time. For the compound `C#C[C@H](O)COc1ccc(COC)cc1`, the IC50 with HeLa stood at 92.6 µM; in the test on MCF7, 116 µM. Regarding `C#C[C@H](O)COc1ccc(COC(C)=O)cc1`, the IC50 in the test with HeLa and with MCF7 was > 171 µM in each case. In turn, `O=c1[nH]cc(F)c(=O)[nH]1` [FLUOROURACIL] returned an IC50 in the test with HeLa of 10 µM. `C=C=CCOc1ccc(CO[C@@H]2O[C@H](CO)[C@@H](O)[C@H](O)[C@H]2O)cc1` [TERRICOLLENE A]: the IC50 in the test on HeLa was 53.3 µM; in the test with MCF7, 59.2 µM.

As to `C=C=CCOc1ccc(CO)cc1` [TERRICOLLENE C], the IC50 is 85.2 µM in the test with HeLa and 114 µM with MCF7.
